Screening results from PubChem BioAssay.
Hits are enriched below; roughly 0.77% of the tested compounds scored in any of these assays.
Furin inhibitor: blocks human furin protease activity | P09958 | purified furin, fluorogenic substrate cleavage | inhibition, % at 20 µM or 30 µM | 220,000 tested, 0.061% active | AID 463115; in the data active = inhibition above about 25%
HMGR II inh: inhibitors of class II HMG-CoA reductase from Enterococcus faecalis | inhibition, % at 10 µM | purified E. faecalis HMGR, NADPH absorbance 340 nm kinetic | 190,000 tested, 0.41% active | AID 1066;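 active = inhibition above a set limit, the median over all tested compounds plus 3 SD, cut at about 9.5% in these data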;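 note: enzyme runs in reverse so mevalonate oxidation gives rising NADPH absorbance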
PERK inhibitor: inhibitors of human PERK kinase | Q9NZJ5 | CHO PERK-DD fusion, SEAP luminescence translation reporter | inhibition, % at 5.6 µM | 220,000 tested, 0.17% active | AID 1416;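 active = inhibition above the mean inhibition of all tested compounds plus 3 SD, set separately per screening campaign, cut at about 2.9% in these data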;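 note: PERK kinase domain activated by AP20187 dimerizer at 100 nM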
ABCB1 block: inhibitors of human ABCB1 transporter, ABCG2 counter-screen | CCRF-Adr cells, JC-1 efflux, flow cytometry | inhibition, % at 6.6 µM | P08183 | 190,000 tested, 0.067% active; in the data active = inhibition above about 40%;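 note: higher value means more JC-1 retained so stronger ABCB1 efflux block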
ABCG2 block: blocks JC-1 efflux by human ABCG2 transporter | inhibition, % at 6.6 µM | AID 1325 | 190,000 tested, 0.1% active | IgMXP3 cells, flow cytometry;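 active = inhibition above 80%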
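Test system: ABCG2 IgMXP3 and barcoded ABCB1 CCRF-Adr cell mix; Schedule: cells with compound and JC-1, 10 min at 25 °C, rotating, no wash; Technique: flow cytometry of retained JC-1 fluorescence; Measure: % inhibition of efflux relative to nicardipine and DMSO; Controls: nicardipine high and DMSO low controls.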
Rad51 HR inh: blocks human Rad51 in homologous recombination. 200,000 tested, 0.085% active. inhibition, % at 10 µM. hRad51 DNA strand exchange, fluorescence dequenching;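 active = inhibition above 40% at the single screening dose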
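System: hRad51 filaments on single-stranded DNA; reagent: Fluorescein- and BHQ1-tagged 47-mer duplex; compound dosing: one concentration, 10 µM final; timing: filaments 15 min 37 °C, then compound 30 min; measured by: fluorescein emission 520 nm, excitation 485 nm; benchmarks: per-plate controls and blanks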
ABCB1 confirm: confirmation of human ABCB1 transporter inhibitors, ABCG2 counter-screen | shares compounds with ABCG2 block | CCRF-Adr cells, JC-1 efflux, flow cytometry | inhibition, % at 6.6 µM | 270 tested, 7% active | AID 1451;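 active = inhibition of pump activity above 50%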
ABCG2 confirm: inhibits human ABCG2 efflux, confirmed at single point; shares compounds with ABCG2 block; IgMXP3 cells, JC-1 efflux, flow cytometry; inhibition, % at 6.6 µM; 270 tested, 6% active;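 active = inhibition above 50%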
IgMXP3 fluor: compound fluoresces at 488/530 nm in IgMXP3 cells; shares compounds with ABCG2 block; compound autofluorescence 488/530 nm, flow; stronger effect = higher value; 270 tested, 30% active; fluorescence at 6.6 µM; AID 1480;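 active = fluorescence in ABCG2-expressing cells above the plate's control-well mean plus 3 SD, cut at about 15 in these data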
CCRF-Adr fluor: CCRF-Adr autofluorescence flag for ABCB1 confirmation; shares compounds with ABCG2 block; CCRF-Adr cells, compound autofluorescence 488/530 nm, flow cytometry; stronger effect = higher value; 270 tested, 30% active; fluorescence at 6.6 µM; AID 1483;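 active = fluorescence beyond the plate control mean plus 3 SD, with a fluorescence-to-maximum score over 2, cut at about 25 in these data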
Of the large screens only hits and unclear results are named; the others gave an inactive call (follow-up assays come after a bar, where shown).

Cc1cc(C)c(S(=O)(=O)c2ccccc2)c(OC(=O)c2c(Cl)cc(Cl)cc2Cl)n1	none
COc1ccc(Cc2nc3c4c(ncn3n2)Oc2ccc3ccccc3c2C4c2ccc(OC)c(OC)c2)cc1 (stereo not given)	none | ABCB1 confirm inactive | ABCG2 confirm inactive | IgMXP3 fluor inactive | CCRF-Adr fluor inactive
O=C(/C=C/c1cccc([N+](=O)[O-])c1)Nc1cccc(NC(=O)c2cccs2)c1	ABCB1 block active, ABCG2 block active | ABCB1 confirm inactive | ABCG2 confirm inactive | IgMXP3 fluor inactive | CCRF-Adr fluor inactive
COc1cc(C(=O)OCCN2CCOCC2)ccc1O	none
CCCn1c(C)cc(C(=O)COc2ccc(C)nc2[N+](=O)[O-])c1C	none
CCC(=O)Nc1cccc(C(=O)OCc2cccc([N+](=O)[O-])c2)c1	ABCG2 block 92.6 | ABCB1 confirm inactive | ABCG2 confirm inactive | IgMXP3 fluor inactive | CCRF-Adr fluor inactive
CC1=NN(c2ccc([N+](=O)[O-])cc2)C(=O)/C1=C\N(C)C	none | ABCB1 confirm inactive | ABCG2 confirm inactive | IgMXP3 fluor inactive | CCRF-Adr fluor inactive
COC(=O)CCC(=O)OC1(C)C(=O)C2=CN(CC3CC3)C(c3ccc(OC)cc3)=CC2=C(Br)C1=O (stereo not given)	none (no result: HMGR II inh, PERK inhibitor, ABCB1 block, ABCG2 block)
O=S(=O)(c1ccc(Cl)cc1)N1CCN=C1SCc1ccc(Cl)c(Cl)c1	ABCG2 block 85.9 | ABCB1 confirm inactive | ABCG2 confirm inactive | IgMXP3 fluor inactive | CCRF-Adr fluor inactive
COc1ccccc1C(=O)Oc1ccc(C(C)(C)C)cc1	none
CNc1nc2cc([N+](=O)[O-])c([N+](=O)[O-])cc2nc1NC	ABCG2 block 123.6 | ABCB1 confirm inactive | ABCG2 confirm 69.3 | IgMXP3 fluor 20.8 | CCRF-Adr fluor 30.5
CCCN1C(=O)/C(=C\C=C2\N(CC)c3ccccc3C2(C)C)SC1=S	ABCB1 block 68.2, ABCG2 block 104.0 | ABCB1 confirm inactive | ABCG2 confirm inactive | IgMXP3 fluor 63 | CCRF-Adr fluor 252
COc1ccc(CNc2nc(-c3cccnc3)nn2C(=O)c2cccs2)cc1	ABCG2 block 87.7 (no result: Rad51 HR inh) | ABCB1 confirm inactive | ABCG2 confirm inactive | IgMXP3 fluor inactive | CCRF-Adr fluor inactive
Cc1ccc(-c2csc3nc(SCC(=O)N(C)C)n(Cc4ccccc4)c(=O)c23)cc1	ABCG2 block 120.9 | ABCB1 confirm inactive | ABCG2 confirm inactive | IgMXP3 fluor inactive | CCRF-Adr fluor inactive
COc1ccccc1NC(=O)CC(NC1CCCCC1)C(=O)O (stereo not given)	none (no result: Rad51 HR inh)
CSc1nc(N2CCCC2)c2c(c1C#N)CC(C)(C)OC2	none | ABCB1 confirm inactive | ABCG2 confirm inactive | IgMXP3 fluor inactive | CCRF-Adr fluor inactive
Cc1c(C(c2ccc([N+](=O)[O-])cc2)c2c(C)n(C)n(-c3ccccc3)c2=O)c(=O)n(-c2ccccc2)n1C	none
COc1ccc(-c2nnc(CSc3nnc(-c4ccncc4)n3C3CCCCC3)o2)cc1OC	none
COc1ccc(N2CCN(C(=O)C3CCC(Cn4c(=S)[nH]c5ccccc5c4=O)CC3)CC2)cc1 (stereo not given)	HMGR II inh 21.6, ABCB1 block 40.9 | ABCB1 confirm inactive | ABCG2 confirm inactive | IgMXP3 fluor inactive | CCRF-Adr fluor inactive
O=C(Nc1ccc(N2CCCCC2)c(Cl)c1)c1ccc2c(c1)OCCO2	none
Cc1cc(-c2sccc2Br)nc(-n2cccc2)n1	ABCG2 block 92.3 | ABCB1 confirm inactive | ABCG2 confirm inactive | IgMXP3 fluor inactive | CCRF-Adr fluor inactive
COc1ccc(CN2C(=O)c3ccccc3C2=O)cc1C(=O)Nc1ccccc1N1CCOCC1	ABCB1 block 43.2 | ABCB1 confirm 71.6 | ABCG2 confirm inactive | IgMXP3 fluor inactive | CCRF-Adr fluor inactive
Cc1cc(N2CCOCC2)nc(SCc2ccc(Cl)cc2Cl)n1	none
CCO[C@H]1OC(C(=O)N2CCN(C)CC2)=C[C@@H](C2CC2)[C@@H]1CCCO	none
COc1cc(N)c(Cl)cc1NC(=O)c1ccccc1	none
O=C1NC(CCc2ccccc2)C(=O)N1Cc1cccc2ccccc12 (stereo not given)	ABCB1 block 89.9, ABCG2 block 159.0 | ABCB1 confirm inactive | ABCG2 confirm inactive | IgMXP3 fluor inactive | CCRF-Adr fluor inactive
COC(=O)c1c(C)cc(O)c(C=O)c1O	none (no result: Furin inhibitor, HMGR II inh, PERK inhibitor, ABCB1 block, ABCG2 block)
N=c1oc2c3c4c(cc2cc1C(=O)Nc1ccccc1)CCCN4CCC3	ABCB1 block 131.2, ABCG2 block active | ABCB1 confirm inactive | ABCG2 confirm inactive | IgMXP3 fluor 625 | CCRF-Adr fluor 666
O=[N+]([O-])c1ccc(Nc2nc(Cl)nc(NCCO)n2)cc1	none | ABCB1 confirm inactive | ABCG2 confirm 54.5 | IgMXP3 fluor inactive | CCRF-Adr fluor inactive
COc1ccc(-c2cc(C#N)nc(Oc3ccc(Cl)cc3)n2)cc1	ABCG2 block 83.5 | ABCB1 confirm inactive | ABCG2 confirm inactive | IgMXP3 fluor 34.8 | CCRF-Adr fluor 25.6
CCCN(CCC)CCOc1cc(C)ccc1C(C)C	ABCB1 block 137.3, ABCG2 block active | ABCB1 confirm inactive | ABCG2 confirm inactive | IgMXP3 fluor inactive | CCRF-Adr fluor 37.3
O=c1oc2ccccc2cc1-c1nc2c(s1)CCCC2	none (no result: Rad51 HR inh) | ABCB1 confirm inactive | ABCG2 confirm inactive | IgMXP3 fluor inactive | CCRF-Adr fluor inactive
COC(=O)c1sc2cc([N+](=O)[O-])cc(SCC(C)C)c2c1N	ABCB1 block 61.1, ABCG2 block 153.8 | ABCB1 confirm inactive | ABCG2 confirm inactive | IgMXP3 fluor 45.8 | CCRF-Adr fluor 112
Cc1cc(C)cc(OCC(=O)OCC(=O)c2c(N)n(C)c(=O)n(C)c2=O)c1	none
COc1ccc(C(=O)N2N=C3CC(C)(C)OCC3C2c2ccccc2)cc1 (stereo not given)	none (no result: Rad51 HR inh)
Cc1cc(C)cc(OCC(=O)Nc2ccc3c(c2)OCO3)c1	none
Cc1ccc(-n2nc(C)c(C(=O)O)n2)c(C)c1	none
CCSC1=NCCN1S(=O)(=O)c1ccc(Cl)cc1	none
